pEC50, pIC50: −log10 of the molar value.

As a reminder, the pIC50 is the negative decadic logarithm of the IC50, by convention in mol/L. Read a high pIC50 as a small IC50. The pEC50 is the EC50 on a negative log10 scale, so that one unit is a factor of ten. Read a high pEC50 as a small EC50.

Experiment [1] concerns the target T1, Aurora kinase A (Homo sapiens, UniProt O14965).
T1 sequence (O14965 whole entry): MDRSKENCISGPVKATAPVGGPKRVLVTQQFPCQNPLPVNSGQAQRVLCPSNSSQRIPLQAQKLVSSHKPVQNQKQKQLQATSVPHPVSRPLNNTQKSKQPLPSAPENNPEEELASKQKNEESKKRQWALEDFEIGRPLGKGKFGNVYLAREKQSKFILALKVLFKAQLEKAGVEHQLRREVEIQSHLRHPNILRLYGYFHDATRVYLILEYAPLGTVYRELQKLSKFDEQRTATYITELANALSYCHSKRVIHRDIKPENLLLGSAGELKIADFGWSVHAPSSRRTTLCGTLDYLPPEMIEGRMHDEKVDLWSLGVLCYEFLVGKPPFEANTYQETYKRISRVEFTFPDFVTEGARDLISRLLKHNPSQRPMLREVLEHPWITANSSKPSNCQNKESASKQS
Briefly: Inhibition of Aurora-A by microplate scintillation counting. The method, boiled down: (§1)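 Substrates: tetra(LRRWSLG) for Aurora A/B; poly(Ala,Glu,Lys,Tyr)6:2:5:1 for PDGFRβ; poly(Glu,Tyr)4:1 for TIE2 and VEGFR2. Stopped with 2% H3PO4.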

Experiment [2] concerns the target T2, Angiopoietin-1 receptor (Homo sapiens, UniProt Q02763). Briefly: Inhibition of TIE2 by microplate scintillation counting.
Experiment [3] deals with Aurora kinase B (Homo sapiens, UniProt Q96GD4). Briefly: Inhibition of Aurora-B by microplate scintillation counting. In outline: as §1
Experiment [4] concerns the target Vascular endothelial growth factor receptor 2 (Homo sapiens, UniProt P35968). Briefly: Inhibition of VEGFR2 by microplate scintillation counting.
Experiment [5] has as its target T3, Epidermal growth factor receptor (Homo sapiens, UniProt P00533). Briefly: Inhibition of EGFR in human HCT116 cells by cellular phosphorylation assay.
Experiment [6] addresses Vascular endothelial growth factor receptor 3 (Homo sapiens, UniProt P35916). Briefly: Inhibition of VEGFR3 by microplate scintillation counting. In outline: (§2)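 Radiometric FlashPlate assay using recombinant kinase (10–200 ng/well) with poly(Glu,Tyr)4:1 substrate. Buffer: 60 mM HEPES-NaOH pH 7.5, 3 mM MgCl2, 3 mM MnCl2, 3 µM orthovanadate, 1.2 mM DTT, PEG 20000, 1 µM [γ-33P]-ATP. Run 80 min at 30 °C, stopped with H3PO4, and 33P incorporation counted.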

For experiment [7], the target named is T3, Epidermal growth factor receptor. Kind of experiment: Inhibition of wild type EGF-R by microplate scintillation counting.
Experiment [8] addresses Platelet-derived growth factor receptor beta (Homo sapiens, UniProt P09619). Kind of experiment: Inhibition of PDGFRbeta by microplate scintillation counting. In outline: as §1
Experiment [9] concerns the target Receptor tyrosine-protein kinase erbB-2 (Homo sapiens, UniProt P04626). Kind of experiment: Inhibition of ERBB2 by microplate scintillation counting. The method, boiled down:
as §2

Experiment [10] concerns the target T2, Angiopoietin-1 receptor. Briefly: Inhibition of TIE2 in human HCT116 cells by cellular phosphorylation assay. The class given is cell-based, HCT-116. In outline:
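TIE2 autophosphorylation in cells expressing the receptor. Compound was applied, cells were stimulated, then lysed with phosphoprotein levels preserved. Phosphorylation was quantified by sandwich ELISA with a receptor-specific capture antibody and anti-phosphotyrosine antibody, relative to the stimulated high control.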

Vascular endothelial growth factor receptor 2, sequence (P35968 whole entry): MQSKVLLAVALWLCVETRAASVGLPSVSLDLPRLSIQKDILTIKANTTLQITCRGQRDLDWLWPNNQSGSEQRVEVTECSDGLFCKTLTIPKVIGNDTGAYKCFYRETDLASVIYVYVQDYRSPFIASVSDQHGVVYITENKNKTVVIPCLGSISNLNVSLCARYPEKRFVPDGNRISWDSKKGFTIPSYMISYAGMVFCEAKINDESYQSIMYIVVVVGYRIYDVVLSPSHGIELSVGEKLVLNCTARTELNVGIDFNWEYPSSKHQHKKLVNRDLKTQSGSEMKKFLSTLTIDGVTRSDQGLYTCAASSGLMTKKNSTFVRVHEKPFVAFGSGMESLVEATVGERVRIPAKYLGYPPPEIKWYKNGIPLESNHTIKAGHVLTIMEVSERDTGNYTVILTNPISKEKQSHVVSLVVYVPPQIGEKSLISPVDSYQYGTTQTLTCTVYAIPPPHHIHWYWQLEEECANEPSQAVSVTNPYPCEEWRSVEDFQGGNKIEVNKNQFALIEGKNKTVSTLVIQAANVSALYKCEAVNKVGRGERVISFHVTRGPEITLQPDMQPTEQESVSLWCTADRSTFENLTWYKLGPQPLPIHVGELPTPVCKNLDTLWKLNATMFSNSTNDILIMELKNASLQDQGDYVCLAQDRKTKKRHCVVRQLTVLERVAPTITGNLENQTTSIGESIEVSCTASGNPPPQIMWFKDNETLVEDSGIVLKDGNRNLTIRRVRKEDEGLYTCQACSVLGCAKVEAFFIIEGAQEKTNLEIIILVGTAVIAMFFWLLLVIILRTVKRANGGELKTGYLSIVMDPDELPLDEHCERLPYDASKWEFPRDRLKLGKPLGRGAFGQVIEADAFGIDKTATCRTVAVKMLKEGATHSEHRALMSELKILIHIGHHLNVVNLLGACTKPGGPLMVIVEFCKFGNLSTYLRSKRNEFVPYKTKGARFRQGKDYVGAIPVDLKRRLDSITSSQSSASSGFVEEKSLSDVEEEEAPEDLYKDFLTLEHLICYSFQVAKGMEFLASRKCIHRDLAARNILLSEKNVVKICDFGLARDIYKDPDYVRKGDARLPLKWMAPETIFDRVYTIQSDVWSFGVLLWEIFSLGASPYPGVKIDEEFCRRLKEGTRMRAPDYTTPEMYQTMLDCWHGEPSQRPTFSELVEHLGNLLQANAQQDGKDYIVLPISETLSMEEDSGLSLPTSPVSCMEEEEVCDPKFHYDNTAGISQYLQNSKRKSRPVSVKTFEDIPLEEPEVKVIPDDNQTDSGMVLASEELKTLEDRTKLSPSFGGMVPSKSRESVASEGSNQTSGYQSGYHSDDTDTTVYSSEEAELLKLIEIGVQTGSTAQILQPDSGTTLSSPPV
T3 sequence (P00533 whole entry): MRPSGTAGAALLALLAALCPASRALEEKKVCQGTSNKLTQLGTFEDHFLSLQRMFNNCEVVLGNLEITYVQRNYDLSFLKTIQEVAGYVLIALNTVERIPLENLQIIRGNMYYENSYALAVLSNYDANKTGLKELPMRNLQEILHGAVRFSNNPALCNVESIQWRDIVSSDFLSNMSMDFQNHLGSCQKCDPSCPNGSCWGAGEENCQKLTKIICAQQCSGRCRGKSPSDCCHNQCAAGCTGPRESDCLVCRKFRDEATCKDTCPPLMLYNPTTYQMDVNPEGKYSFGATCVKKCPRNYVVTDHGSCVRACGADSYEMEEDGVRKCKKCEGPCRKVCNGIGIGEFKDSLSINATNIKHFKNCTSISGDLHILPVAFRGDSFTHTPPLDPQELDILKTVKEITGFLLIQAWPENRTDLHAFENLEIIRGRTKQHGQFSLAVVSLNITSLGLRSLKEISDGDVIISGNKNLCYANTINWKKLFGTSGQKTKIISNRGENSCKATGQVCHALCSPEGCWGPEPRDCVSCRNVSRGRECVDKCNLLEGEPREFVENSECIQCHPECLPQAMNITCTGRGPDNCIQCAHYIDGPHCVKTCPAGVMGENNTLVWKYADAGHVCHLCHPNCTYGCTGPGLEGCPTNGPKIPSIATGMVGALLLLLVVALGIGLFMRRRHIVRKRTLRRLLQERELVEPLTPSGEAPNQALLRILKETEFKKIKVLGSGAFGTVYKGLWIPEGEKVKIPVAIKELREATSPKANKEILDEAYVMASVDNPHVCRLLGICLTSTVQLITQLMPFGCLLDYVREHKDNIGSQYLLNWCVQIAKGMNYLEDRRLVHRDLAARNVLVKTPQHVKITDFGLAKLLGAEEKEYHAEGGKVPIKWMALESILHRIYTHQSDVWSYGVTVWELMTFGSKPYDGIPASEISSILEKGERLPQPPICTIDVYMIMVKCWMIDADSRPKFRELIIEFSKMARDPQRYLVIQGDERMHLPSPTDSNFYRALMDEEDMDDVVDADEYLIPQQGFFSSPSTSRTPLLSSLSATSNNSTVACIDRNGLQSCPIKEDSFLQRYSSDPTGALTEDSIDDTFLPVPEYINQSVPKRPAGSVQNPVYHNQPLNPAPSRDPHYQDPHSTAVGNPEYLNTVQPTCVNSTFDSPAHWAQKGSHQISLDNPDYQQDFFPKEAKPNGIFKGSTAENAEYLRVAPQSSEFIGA
T2 sequence (Q02763 whole entry): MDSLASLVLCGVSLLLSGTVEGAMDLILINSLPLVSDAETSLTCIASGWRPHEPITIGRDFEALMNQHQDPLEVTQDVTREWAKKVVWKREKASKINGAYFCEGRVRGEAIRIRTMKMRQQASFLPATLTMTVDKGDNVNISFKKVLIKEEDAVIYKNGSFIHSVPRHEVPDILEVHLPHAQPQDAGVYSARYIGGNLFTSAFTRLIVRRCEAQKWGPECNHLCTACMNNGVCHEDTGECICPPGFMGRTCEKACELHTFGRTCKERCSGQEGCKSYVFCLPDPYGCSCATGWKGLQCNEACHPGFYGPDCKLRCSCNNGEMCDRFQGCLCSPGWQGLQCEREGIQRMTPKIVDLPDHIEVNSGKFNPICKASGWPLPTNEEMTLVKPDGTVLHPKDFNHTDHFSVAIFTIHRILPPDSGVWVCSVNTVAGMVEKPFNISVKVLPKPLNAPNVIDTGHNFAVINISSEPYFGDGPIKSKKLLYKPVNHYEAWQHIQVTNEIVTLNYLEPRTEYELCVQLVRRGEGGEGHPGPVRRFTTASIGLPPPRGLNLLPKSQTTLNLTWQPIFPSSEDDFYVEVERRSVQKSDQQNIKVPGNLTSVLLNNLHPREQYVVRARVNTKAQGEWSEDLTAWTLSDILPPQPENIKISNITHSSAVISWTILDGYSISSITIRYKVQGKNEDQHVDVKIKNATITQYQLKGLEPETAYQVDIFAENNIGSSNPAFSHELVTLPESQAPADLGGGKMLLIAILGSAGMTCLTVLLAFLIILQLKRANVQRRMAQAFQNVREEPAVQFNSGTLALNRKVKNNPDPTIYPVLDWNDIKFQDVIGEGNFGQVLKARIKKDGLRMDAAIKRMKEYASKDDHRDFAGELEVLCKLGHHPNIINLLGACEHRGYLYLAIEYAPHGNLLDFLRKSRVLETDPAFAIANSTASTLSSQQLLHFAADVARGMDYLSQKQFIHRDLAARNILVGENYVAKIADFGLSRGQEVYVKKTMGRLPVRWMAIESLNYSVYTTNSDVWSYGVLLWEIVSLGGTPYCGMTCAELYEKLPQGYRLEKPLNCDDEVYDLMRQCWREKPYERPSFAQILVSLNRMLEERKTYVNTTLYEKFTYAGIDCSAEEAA
Platelet-derived growth factor receptor beta, sequence (P09619 whole entry): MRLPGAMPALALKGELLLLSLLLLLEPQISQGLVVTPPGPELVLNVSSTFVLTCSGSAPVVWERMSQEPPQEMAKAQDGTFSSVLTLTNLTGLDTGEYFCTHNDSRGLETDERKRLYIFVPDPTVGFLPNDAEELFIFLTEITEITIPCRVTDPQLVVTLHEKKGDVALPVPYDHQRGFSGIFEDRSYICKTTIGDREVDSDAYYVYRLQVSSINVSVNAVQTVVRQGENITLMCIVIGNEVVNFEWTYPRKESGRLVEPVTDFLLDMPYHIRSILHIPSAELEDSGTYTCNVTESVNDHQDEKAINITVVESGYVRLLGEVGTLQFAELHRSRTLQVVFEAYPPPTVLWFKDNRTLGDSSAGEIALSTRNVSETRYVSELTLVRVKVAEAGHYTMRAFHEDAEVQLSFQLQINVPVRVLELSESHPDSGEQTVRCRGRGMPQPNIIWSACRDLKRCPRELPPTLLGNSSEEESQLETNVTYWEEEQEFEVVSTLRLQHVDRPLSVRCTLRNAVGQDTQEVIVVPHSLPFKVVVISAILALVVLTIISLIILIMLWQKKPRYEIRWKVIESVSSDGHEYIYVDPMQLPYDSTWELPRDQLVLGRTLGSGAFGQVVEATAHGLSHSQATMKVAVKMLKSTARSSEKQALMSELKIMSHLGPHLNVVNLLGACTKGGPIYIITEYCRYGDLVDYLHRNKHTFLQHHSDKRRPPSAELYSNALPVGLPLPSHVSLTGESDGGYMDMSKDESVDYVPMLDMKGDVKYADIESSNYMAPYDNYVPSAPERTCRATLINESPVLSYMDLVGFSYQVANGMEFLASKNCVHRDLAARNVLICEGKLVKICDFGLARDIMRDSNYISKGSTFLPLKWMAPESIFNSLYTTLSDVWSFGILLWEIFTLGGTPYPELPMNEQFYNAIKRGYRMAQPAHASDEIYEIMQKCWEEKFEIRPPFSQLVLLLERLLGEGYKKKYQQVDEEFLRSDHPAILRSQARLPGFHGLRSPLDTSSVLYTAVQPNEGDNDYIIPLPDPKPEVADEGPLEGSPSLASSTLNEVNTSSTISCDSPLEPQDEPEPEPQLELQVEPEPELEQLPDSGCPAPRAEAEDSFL

Turning to `COc1cc2c(Nc3ccc(-c4nc5ccc(F)cc5s4)cc3)ncnc2cc1OCCCN1CCN(C)CC1`, the pIC50 in [1] was 7.59; in experiment [2], 6.63; in experiment [3], 7.39; in experiment [4], 6.47; in [6] it was 6.06; in experiment [7] it was 6.14. For the same compound, the results for the pIC50 in [8] and in experiment [9] were 5.47 and 5.16, respectively. In addition, the pEC50 in experiment [5] and in [10] was under 5.00 in each case.
As to `COc1cc(-c2nc3ccccc3s2)ccc1Nc1ncnc2cc(OCCCN3CCN(C)CC3)c(OC)cc12`, the pIC50 in [1] was 7.19; in experiment [2] it was 6.48; in experiment [3], 7.05; in experiment [4] it was 5.48; in [6] it was 5.77; in experiment [7] it was under 5.00. Besides, the values for the pIC50 in [8] and in experiment [9] were 5.29 and under 5.00, respectively. In addition, the pEC50 in [5] and in experiment [10] was under 5.00 in each case.
On to `COc1cc2c(Nc3ccc(-c4nc5ccccc5s4)cc3F)ncnc2cc1OCCCN1CCN(C)CC1`, for which the pIC50 in experiment [1] is 7.59; in experiment [2], 7.54; in experiment [3], 7.55; in [4], 7.21; in experiment [6], 6.46; in [7] it was 6.09. The pIC50 in [8] was 5.36; in [9], 5.62. In addition, the pEC50 in [5] is under 5.00; in experiment [10], 5.68.
Consider `COc1cc2c(Nc3ccc(-c4nc5ccccc5s4)c(OC)c3)ncnc2cc1OCCCN1CCN(C)CC1`, for which the pIC50 in experiment [1] was 6.92; in [2], 6.96; in [3] it was 6.52; in experiment [4], 5.92; in experiment [6] it was 5.15; in experiment [7], 8.70. In addition, the values for the pIC50 in experiment [8] and in [9] were 5.68 and 8.30, respectively. For the same compound, the pEC50 in experiment [5] was 5.03; in experiment [10], under 5.00.
`COc1cc2c(Nc3ccc(-c4nc5cc(C(F)(F)F)ccc5s4)cc3)ncnc2cc1OCCCN1CCN(C)CC1`: the pIC50 in [1] is 7.22; in experiment [2] it was 5.48; in experiment [3], 6.92; in experiment [4] it was under 5.00; in [6], under 5.00; in experiment [7], under 5.00. The results for the pIC50 in [8] and in [9] were 5.09 and under 5.00, respectively. The pEC50 in experiment [5] and in [10] was under 5.00 throughout.
On to `COc1cc2c(Nc3ccc(-c4nc5cc(Cl)ccc5s4)cc3)ncnc2cc1OCCCN1CCN(C)CC1`, for which the pIC50 was 7.62 in [1]; 6.29 in [2]; 7.21 in experiment [3]; 6.21 in experiment [4]; 5.89 in experiment [6]; under 5.00 in experiment [7]. The pIC50 in [8] and in experiment [9] was under 5.00 in each case. For the same compound, the pEC50 in experiment [5] and in [10] was under 5.00 each time.
In the case of `COc1cc2c(Nc3ccc(-c4nc5ccccc5s4)c(O)c3)ncnc2cc1OCCCN1CCN(C)CC1`, the pIC50 in experiment [1] is 7.04; in experiment [2] it was 6.92; in experiment [3] it was 7.23; in [4], 6.42; in experiment [6], 6.28; in experiment [7], 6.96. Moreover, the pIC50 in [8] is 5.35; in experiment [9], 6.11. Moreover, the negative-log EC50 (pEC50) in experiment [5] is 4.48; in [10] it was under 5.00.
